Assay [1] has as its target T1, Muscle, skeletal receptor tyrosine-protein kinase (Homo sapiens) (UniProt O15146).
T1 sequence (whole entry): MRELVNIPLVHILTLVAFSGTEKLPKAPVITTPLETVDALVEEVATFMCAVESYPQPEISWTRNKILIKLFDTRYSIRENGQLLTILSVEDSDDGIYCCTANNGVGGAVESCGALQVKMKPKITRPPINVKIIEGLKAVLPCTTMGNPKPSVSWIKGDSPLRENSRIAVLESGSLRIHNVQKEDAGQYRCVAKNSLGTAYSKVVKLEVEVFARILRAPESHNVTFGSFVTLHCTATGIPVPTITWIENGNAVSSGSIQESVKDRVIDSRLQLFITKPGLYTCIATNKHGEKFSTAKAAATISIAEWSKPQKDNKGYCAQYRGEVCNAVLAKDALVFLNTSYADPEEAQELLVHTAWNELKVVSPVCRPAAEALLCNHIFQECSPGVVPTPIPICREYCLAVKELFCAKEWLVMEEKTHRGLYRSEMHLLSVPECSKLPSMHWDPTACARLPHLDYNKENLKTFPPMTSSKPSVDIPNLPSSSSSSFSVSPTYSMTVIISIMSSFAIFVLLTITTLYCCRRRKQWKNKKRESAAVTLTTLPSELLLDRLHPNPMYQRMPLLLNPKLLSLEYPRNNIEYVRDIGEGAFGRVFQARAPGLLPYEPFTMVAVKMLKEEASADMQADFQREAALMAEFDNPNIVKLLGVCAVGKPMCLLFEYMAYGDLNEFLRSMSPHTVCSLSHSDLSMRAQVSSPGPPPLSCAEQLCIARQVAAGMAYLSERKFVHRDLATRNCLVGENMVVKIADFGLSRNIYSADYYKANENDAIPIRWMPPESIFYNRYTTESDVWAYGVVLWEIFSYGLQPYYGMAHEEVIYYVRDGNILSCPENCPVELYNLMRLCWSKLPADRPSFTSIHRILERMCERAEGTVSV
As to the kind of experiment: Inhibition of human MuSK assessed as residual activity at 1 uM relative to control.

Another assay relates to SK-MEL-28. Briefly: Antiproliferative activity against human SK-MEL-28 cells after 3 days by sulforhodamine B assay. It is filed as functional. The following applies: SK-MEL-28, 72 h. The method in brief: (§1)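 Tested in the NCI 60 cell line panel. GI50 is the concentration giving 50% inhibition of cell growth, and values are the mean of two series of tests.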
On the technique in general: Sulforhodamine B stains cellular protein and so reports cell mass.

Assay [2] addresses Serine/threonine-protein kinase Nek7 (Homo sapiens) (UniProt Q8TDX7). Briefly: Inhibition of human NEK7 assessed as residual activity at 1 uM relative to control.
The subject of another assay is MCF7. As to the kind of experiment: Induction of late stage apoptosis in human MCF7 cells expressing CK2 at 0.25 to 4 uM after 24 hrs using propidium iodide/annexin V staining by FACS analysis. It is filed as functional, cell-based. The gist of the method: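 MCF7 cells were then treated for 24 h, stained with FITC-annexin V in HEPES pH 7.4 binding buffer with 1.8 mM CaCl2 (15 min, dark, room temperature), then with PI (10 min), and analysed by FACS.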

Assay [3] deals with Protein kinase C theta type (Homo sapiens) (UniProt Q04759). Briefly: Inhibition of human PKCtheta assessed as residual activity at 1 uM relative to control.
The target of assay [4] is Mitogen-activated protein kinase 12 (Homo sapiens) (UniProt P53778). As to the kind of experiment: Inhibition of human SAPK3 assessed as residual activity at 1 uM relative to control.
Assay [5] concerns the target Ephrin type-B receptor 3 (Homo sapiens) (UniProt P54753). Briefly: Inhibition of human EphB3 assessed as residual activity at 1 uM relative to control.
A short description of assay [6]: Antiproliferative activity against human RXF393 cells after 3 days by sulforhodamine B assay. It is filed as functional. The following applies: RXF 393, 72 h. The method in brief: as §1
Assay [7] addresses Tyrosine-protein kinase Fgr (Homo sapiens) (UniProt P09769). Briefly: Inhibition of FGR (unknown origin) assessed as residual activity at 1 uM relative to control.
The target of assay [8] is Tyrosine-protein kinase JAK2 (Homo sapiens) (UniProt O60674). Briefly: Inhibition of JAK2 (unknown origin) assessed as residual activity at 1 uM relative to control.
Assay [9] deals with Calcium/calmodulin-dependent protein kinase type II subunit beta (Homo sapiens) (UniProt Q13554). Briefly: Inhibition of human CaMK2beta assessed as residual activity at 1 uM relative to control.
Assay [10] concerns the target Homeodomain-interacting protein kinase 2 (Homo sapiens) (UniProt Q9H2X6). As to the kind of experiment: Inhibition of human HIPK2 assessed as residual activity at 1 uM relative to control.
The test system of a further assay is OVCAR-3. Briefly: Antiproliferative activity against human OVCAR3 cells after 3 days by sulforhodamine B assay. It is filed as functional. The following applies: OVCAR-3, 72 h. The gist of the method:
as §1

In assay [11] the target is Inhibitor of nuclear factor kappa-B kinase subunit alpha (Homo sapiens) (UniProt O15111). Briefly: Inhibition of human IKKalpha assessed as residual activity at 1 uM relative to control.
The target in assay [12] is Ribosomal protein S6 kinase alpha-3 (Homo sapiens) (UniProt P51812). Briefly: Inhibition of human Rsk2 assessed as residual activity at 1 uM relative to control.
Assay [13] has as its target Dual specificity mitogen-activated protein kinase kinase 4 (Mus musculus) (UniProt P47809). Briefly: Inhibition of mouse MKK4 assessed as residual activity at 1 uM relative to control.
Assay [14] addresses Tyrosine-protein kinase Lyn (Homo sapiens) (UniProt P07948). Briefly: Inhibition of human Lyn assessed as residual activity at 1 uM relative to control.
The target of assay [15] is Serine/threonine-protein kinase MRCK beta (Homo sapiens) (UniProt Q9Y5S2). Briefly: Inhibition of human MRCKbeta assessed as residual activity at 1 uM relative to control.
Assay [16] has as its target Serine/threonine-protein kinase tousled-like 2 (Homo sapiens) (UniProt Q86UE8). Briefly: Inhibition of human TLK2 assessed as residual activity at 1 uM relative to control.
In assay [17] the target is Mast/stem cell growth factor receptor Kit (Homo sapiens) (UniProt P10721). Briefly: Inhibition of KIT (unknown origin) assessed as residual activity at 10 uM relative to control.
The next assay deals with NCI-H23. As to the kind of experiment: Antiproliferative activity against human NCI-H23 cells after 3 days by sulforhodamine B assay. It is filed as functional. The following applies: NCI-H23, 72 h. The gist of the method: as §1
The target in assay [18] is Serine/threonine-protein kinase pim-3 (Homo sapiens) (UniProt Q86V86). Briefly: Inhibition of human Pim-3 assessed as residual activity at 1 uM relative to control.
In assay [19] the target is Platelet-derived growth factor receptor alpha (Homo sapiens) (UniProt P16234). As to the kind of experiment: Inhibition of PDGFR-alpha (unknown origin) assessed as residual activity at 1 uM relative to control.
Assay [20] has as its target Casein kinase II (Homo sapiens) (UniProt P67870+P68400+P19784). As to the kind of experiment: Inhibition of CK2 in human HEK293 cells assessed as reduction of Akt phosphorylation at S473 at 0.25 to 8 uM after 2 hrs by Western blot analysis. In kind it is cell-based. The method in brief:
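Cells were lysed in urea lysis buffer (6 M urea, NaF, Na3VO4, protease inhibitors). 20–40 µg protein was run on 10% SDS-PAGE and detected by ECL. Primary antibodies (pAkt S473, PARP, β-actin loading control) were used at 1:1000 overnight at 4 °C. DMSO was the vehicle control. For the pAkt blots, cells were treated for 2 h with Ly294002 as positive control.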
For orientation: A western blot detects proteins with antibodies after separation by electrophoresis.

Activity calls are given as the source filed them. No cut-off for these calls is given here.

The term GI50 denotes the concentration that inhibits growth by half.

Sequence of Ribosomal protein S6 kinase alpha-3 (Homo sapiens) (P51812 whole entry): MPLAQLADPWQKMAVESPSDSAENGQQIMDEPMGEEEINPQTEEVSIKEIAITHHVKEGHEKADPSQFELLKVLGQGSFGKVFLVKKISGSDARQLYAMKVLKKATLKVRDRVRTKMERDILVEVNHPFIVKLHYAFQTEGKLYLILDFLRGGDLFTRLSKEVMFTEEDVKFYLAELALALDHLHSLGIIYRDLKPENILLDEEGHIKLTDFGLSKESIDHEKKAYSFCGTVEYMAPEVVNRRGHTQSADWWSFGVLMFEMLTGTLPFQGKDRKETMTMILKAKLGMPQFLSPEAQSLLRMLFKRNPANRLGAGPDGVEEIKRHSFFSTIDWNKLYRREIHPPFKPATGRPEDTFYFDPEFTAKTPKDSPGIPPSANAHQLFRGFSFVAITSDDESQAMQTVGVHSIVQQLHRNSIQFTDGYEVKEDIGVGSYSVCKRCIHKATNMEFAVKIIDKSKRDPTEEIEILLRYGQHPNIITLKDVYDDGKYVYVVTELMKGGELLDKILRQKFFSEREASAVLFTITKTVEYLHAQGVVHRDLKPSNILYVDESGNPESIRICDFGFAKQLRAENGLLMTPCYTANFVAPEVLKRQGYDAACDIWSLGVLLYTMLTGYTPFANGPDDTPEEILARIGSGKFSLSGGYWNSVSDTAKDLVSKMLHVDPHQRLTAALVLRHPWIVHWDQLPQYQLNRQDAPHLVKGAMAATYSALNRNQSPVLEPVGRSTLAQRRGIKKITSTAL
Sequence of Dual specificity mitogen-activated protein kinase kinase 4 (Mus musculus) (P47809 whole entry): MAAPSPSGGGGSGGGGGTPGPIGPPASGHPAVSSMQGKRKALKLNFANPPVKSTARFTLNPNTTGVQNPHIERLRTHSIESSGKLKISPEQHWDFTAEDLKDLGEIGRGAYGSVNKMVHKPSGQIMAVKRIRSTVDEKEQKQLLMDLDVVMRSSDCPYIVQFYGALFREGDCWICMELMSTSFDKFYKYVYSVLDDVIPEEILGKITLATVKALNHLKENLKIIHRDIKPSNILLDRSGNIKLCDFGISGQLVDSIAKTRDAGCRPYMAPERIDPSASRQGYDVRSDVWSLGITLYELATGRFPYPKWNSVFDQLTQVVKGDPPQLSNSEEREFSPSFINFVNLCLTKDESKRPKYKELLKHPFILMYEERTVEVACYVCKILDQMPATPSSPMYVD
Sequence of Tyrosine-protein kinase Fgr (Homo sapiens) (P09769 2-529 limits assumed): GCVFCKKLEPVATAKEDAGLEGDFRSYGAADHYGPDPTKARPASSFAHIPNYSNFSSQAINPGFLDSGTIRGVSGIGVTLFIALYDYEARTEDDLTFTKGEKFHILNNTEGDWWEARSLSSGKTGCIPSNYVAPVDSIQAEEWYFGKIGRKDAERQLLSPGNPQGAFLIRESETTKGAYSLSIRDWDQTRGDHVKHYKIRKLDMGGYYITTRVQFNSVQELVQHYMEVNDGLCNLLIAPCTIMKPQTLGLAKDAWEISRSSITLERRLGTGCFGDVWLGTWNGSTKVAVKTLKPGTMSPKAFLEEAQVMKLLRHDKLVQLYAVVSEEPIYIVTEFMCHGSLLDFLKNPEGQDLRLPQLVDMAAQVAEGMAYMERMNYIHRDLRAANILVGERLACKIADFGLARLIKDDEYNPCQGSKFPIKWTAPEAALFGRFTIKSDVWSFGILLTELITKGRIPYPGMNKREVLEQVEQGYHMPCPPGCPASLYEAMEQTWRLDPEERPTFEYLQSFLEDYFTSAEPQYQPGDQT
Sequence of Serine/threonine-protein kinase tousled-like 2 (Homo sapiens) (Q86UE8 whole entry, looked up): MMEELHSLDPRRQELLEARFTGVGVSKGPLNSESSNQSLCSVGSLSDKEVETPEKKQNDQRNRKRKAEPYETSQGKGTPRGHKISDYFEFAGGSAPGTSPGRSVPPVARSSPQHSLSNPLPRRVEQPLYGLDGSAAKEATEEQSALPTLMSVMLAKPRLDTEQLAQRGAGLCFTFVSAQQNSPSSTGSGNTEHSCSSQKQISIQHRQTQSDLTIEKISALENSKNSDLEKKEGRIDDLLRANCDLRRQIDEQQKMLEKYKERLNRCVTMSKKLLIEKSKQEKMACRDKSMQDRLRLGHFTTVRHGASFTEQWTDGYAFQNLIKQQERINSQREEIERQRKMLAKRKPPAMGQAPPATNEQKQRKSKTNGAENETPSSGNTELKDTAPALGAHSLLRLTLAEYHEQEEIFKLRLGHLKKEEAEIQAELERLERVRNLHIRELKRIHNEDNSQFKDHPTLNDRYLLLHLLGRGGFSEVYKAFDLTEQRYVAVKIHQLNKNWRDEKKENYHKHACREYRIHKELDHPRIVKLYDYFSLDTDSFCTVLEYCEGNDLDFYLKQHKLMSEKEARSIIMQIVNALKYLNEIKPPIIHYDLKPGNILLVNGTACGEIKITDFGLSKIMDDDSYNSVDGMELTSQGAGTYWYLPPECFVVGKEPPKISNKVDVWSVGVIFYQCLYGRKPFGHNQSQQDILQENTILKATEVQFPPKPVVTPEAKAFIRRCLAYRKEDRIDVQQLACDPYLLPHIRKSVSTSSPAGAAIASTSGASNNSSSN
Sequence of Protein kinase C theta type (Homo sapiens) (Q04759 whole entry, looked up): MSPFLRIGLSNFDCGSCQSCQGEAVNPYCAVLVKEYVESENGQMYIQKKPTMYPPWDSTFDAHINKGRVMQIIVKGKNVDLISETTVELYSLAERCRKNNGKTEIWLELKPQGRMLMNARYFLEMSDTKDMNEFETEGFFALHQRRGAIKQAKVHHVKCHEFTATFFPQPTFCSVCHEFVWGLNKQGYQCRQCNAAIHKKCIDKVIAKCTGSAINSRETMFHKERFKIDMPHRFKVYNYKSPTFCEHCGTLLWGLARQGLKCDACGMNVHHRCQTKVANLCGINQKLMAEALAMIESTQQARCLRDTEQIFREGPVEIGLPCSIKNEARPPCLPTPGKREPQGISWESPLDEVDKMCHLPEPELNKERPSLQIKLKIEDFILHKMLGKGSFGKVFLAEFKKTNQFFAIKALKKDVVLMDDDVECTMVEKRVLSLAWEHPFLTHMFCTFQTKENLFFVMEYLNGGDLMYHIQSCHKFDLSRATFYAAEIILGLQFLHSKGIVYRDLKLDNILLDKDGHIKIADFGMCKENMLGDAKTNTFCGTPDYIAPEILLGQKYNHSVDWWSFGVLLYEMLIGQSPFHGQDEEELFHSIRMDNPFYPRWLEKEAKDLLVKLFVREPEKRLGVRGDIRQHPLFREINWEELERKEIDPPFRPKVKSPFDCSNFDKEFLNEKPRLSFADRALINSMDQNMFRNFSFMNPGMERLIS
Sequence of Calcium/calmodulin-dependent protein kinase type II subunit beta (Homo sapiens) (Q13554 whole entry): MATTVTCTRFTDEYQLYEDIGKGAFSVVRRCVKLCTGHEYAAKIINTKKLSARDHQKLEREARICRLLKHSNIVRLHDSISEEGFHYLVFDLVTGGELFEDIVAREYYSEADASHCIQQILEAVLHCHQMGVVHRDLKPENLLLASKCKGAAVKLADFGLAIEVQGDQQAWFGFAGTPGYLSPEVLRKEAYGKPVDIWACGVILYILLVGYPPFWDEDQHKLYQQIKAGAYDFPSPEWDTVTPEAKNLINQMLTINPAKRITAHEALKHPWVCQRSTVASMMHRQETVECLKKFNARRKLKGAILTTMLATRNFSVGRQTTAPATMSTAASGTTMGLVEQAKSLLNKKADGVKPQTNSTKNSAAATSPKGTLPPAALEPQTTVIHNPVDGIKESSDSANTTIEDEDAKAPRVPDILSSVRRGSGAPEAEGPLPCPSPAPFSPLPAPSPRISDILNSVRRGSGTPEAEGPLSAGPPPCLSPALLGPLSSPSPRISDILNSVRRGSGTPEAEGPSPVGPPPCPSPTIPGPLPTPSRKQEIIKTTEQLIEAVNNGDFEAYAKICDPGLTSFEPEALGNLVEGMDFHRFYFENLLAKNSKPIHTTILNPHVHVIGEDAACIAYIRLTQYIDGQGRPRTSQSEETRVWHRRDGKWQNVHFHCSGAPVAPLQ
Sequence of Mitogen-activated protein kinase 12 (Homo sapiens) (P53778 whole entry): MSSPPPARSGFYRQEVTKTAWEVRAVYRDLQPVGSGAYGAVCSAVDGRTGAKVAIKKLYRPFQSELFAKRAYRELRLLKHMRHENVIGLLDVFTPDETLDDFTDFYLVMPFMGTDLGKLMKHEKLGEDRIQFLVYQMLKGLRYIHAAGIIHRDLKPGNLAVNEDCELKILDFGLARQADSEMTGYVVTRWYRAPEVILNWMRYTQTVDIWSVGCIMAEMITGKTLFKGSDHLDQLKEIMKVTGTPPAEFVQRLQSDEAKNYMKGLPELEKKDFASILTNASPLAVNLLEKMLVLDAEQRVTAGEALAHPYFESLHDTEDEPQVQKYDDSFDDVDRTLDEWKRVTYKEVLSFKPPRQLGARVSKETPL
Sequence of Serine/threonine-protein kinase Nek7 (Homo sapiens) (Q8TDX7 whole entry, looked up): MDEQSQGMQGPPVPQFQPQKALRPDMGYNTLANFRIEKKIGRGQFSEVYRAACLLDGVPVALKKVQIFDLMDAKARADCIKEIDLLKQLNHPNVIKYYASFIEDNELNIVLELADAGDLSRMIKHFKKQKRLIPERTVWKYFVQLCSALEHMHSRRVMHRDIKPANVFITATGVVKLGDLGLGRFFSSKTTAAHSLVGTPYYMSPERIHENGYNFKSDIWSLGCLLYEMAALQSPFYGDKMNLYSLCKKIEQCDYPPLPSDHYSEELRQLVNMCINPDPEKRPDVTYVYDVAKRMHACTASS

With `O=C1Nc2ncccc2/C1=C1/Nc2ncccc2C1=O`, the Activity was determined as 134% in assay [1]; 57% in [2]; 116% in assay [3]; 101% in assay [4]; 123% in [5]; 95% in assay [7]. For the same compound, the Activity was 103% in assay [8]; 99% in assay [9]; 115% in assay [10]; 99% in assay [11]; 94% in assay [12]; 110% in assay [13]. In addition, the Activity turned out to be 123% in assay [14]; 102% in [15]; 103% in [16]; 73% in assay [17]; 74% in assay [18]; 94% in assay [19]. The GI50 in the assay with SK-MEL-28 is 2830 nM; in assay [6], 2190 nM; in the assay on OVCAR-3, 289 nM; in the assay on NCI-H23, 376 nM. Moreover, in the assay with MCF7, the outcome was Active. In assay [20], the inhibition entry was “Active”.

(Values after ChEMBL document CHEMBL3098105, “7,7'-Diazaindirubin--a small molecule inhibitor of casein kinase 2 in vitro and in cells” (Bioorg Med Chem, 2014).)
